Laboratory results from PMC12413468 (Communications Biology, 2025).

Legend:
[1] = tested on: Cavin1 Tyr156 phosphorylation in HDMEC; experiment: Cavin1 Tyr156 phosphorylation, immunoblot in HDMEC; assay type: cell-based, human; settings: WNK1 siRNA 72 h or WNK463 1 µM 18 h
How it was run: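 HDMEC were grown in MCDB 131 with 10% FBS, 10 mM L-glutamine, 10 ng/ml EGF, 1 ug/mL hydrocortisone and penicillin/streptomycin, at 37 °C and 5% CO2. Lysates were made directly in SDS/β-mercaptoethanol sample buffer and immunoblotted for phospho-Cavin1 Tyr156 and total Cavin1. Data are means ± SEM; unpaired two-tailed t-test.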

[2] = tested on: phospho-SPAK Ser373/phospho-OSR1 Ser325 in HDMEC; experiment: phospho-SPAK/phospho-OSR1 immunoblot in HDMEC; assay type: cell-based, human; settings: WNK463 1 µM 18 h, unlike OSR1
How it was run: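 Endothelial cells (HDMEC) were kept in MCDB 131 with 10% FBS, 10 mM L-glutamine, 10 ng/ml EGF, 1 ug/mL hydrocortisone and antibiotics, at 37 °C and 5% CO2. Pan-WNK inhibitor was given at 1 µM for 18 h. Cells were harvested in SDS/DTT/β-mercaptoethanol sample buffer, then immunoblotted with an antibody recognising phospho-SPAK Ser373/phospho-OSR1 Ser325. Results are means ± SEM, compared by unpaired two-tailed t-test.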

[3] = tested on: A549 cells stably expressing TSC22D1-mNeonGreen; experiment: TSC22D1-mNeonGreen localization, A549 cells; assay type: cell-based, human; settings: A549, WNK463 1 µM, 24 h
How it was run: (§1)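 Stable lines came from a lentiviral vector carrying long-isoform TSC22D1 with a C-terminal mNeonGreen tag, transfected with Lipofectamine 3000. Cells were puromycin-selected and sorted by flow cytometry. Pan-WNK inhibitor was applied at 1 µM for 24 h. Cells on coverslips were fixed (4% PFA, 15 min, RT), permeabilised (0.1% Triton X-100, 4.5 min), blocked with 10% goat serum, stained with antibodies and Alexa secondaries (1:500), mounted with DAPI and imaged by confocal microscopy. In A549, endogenous OSR1 was co-stained.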

[4] = tested on: HEK293T cells stably expressing TSC22D1-mNeonGreen; experiment: TSC22D1-mNeonGreen localization, HEK293T cells; assay type: cell-based, human; settings: WNK463 1 µM, 24 h, confocal microscopy, n=1
How it was run: as §1

[5] = tested on: TSC22D family mRNA in HDMEC; experiment: qPCR of TSC22D family members in HDMEC; assay type: cell-based, human; settings: 1 µM WNK463, 14 hours, two replicates
[6] = tested on: 3xFLAG-OSR1 / endogenous TSC22D1; assay type: binding, human; settings: HEK293T cells, 50 µM CCT blocking peptide, n = 3
How it was run: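 HEK293T cells were grown in DMEM with 10% FBS and expressed 3xFLAG-OSR1. Endogenous TSC22D1 was co-immunoprecipitated and detected by immunoblot. Three independent experiments.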

Molecule | total Cavin1 protein amount [1] | phosphorylation of SPAK [2] | TSC22D1 puncta ([3]; confocal microscopy, n = 3) | localization of endogenous OSR1 ([3]; immunofluorescence) | TSC22D1 puncta [4] | mRNA amounts of TSC22D family members [5] | association of endogenous TSC22D1 with 3xFLAG-OSR1 [6]
CC(C)(C)NC(=O)c1cncn1C1CCN(c2ccc(-c3nnc(C(F)(F)F)o3)cn2)CC1 [WNK463] | little change | resistant | induced TSC22D1 puncta | colocalized in puncta with tagged TSC22D1 | induced TSC22D1 puncta | altered mRNA amounts of TSC22D family members | 
NH3^+-SAGRRFIVSPVPE-COO^− [SAGRRFIVSPVPE (WT)] |  |  |  |  |  |  | prevented their association
